The source of these data is paper PMC4351130 (Nature structural & molecular biology, 2015).

One assay concerns human δ-OR. In words: δ-OR β-arrestin recruitment Tango assay. Type of assay: cell-based. To be noted: normalized to DADLE, N = 3 in quadruplicate, Supplementary Fig. 5. An outline of the steps:
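Modified Tango β-arrestin recruitment format at human δ-OR. Values are mean ± SEM from three independent experiments, each run in quadruplicate.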

A further assay has as its system δ-OR. To be noted: cited from earlier work.
Another assay has as its system μ-OR. The conditions noted are these: cited from earlier work.
The conditions of assay [1]: co-administration with morphine; cited from earlier work.
For assay [2], the target named is double δ-OR mutant Leu300^7.35Trp - Trp284^6.58Lys (human) (UniProt P41143).

For “H-Dmt(1)-Tic(2)-Phe(3)-Phe(4)-NH2 [DIPP-NH2]”, the “Agonist activity at δ-OR, β-arrestin pathway” value in the assay on human δ-OR is listed as “weak partial agonist activity”. In the assay with δ-OR, the “Functional activity in mouse vas deferens assay” value is given as “δ-OR antagonist”. For the same compound, the “Functional activity in guinea pig ileum assay” value in the assay with μ-OR is on record as “μ-OR agonist”.
Turning to `Oc1ccc2c3c1O[C@H]1c4[nH]c5ccccc5c4C[C@@]4(O)[C@@H](C2)N(CC2CC2)CC[C@]314` [naltrindole], the “Effect on development of morphine-induced tolerance and dependence” value in assay [1] is “prevent the development of morphine-induced tolerance and dependence”.
“DIPP-NH2, H-Dmt(1)-Tic(2)-Phe(3)-Phe(4)-NH2 (peptide)” displayed a fold decrease in affinity against the unmutated receptor in assay [2] greater than 100 fold.
